Measured values: ChEMBL document CHEMBL1123082, “Hashish: synthesis and central nervous system activity of some novel analogues of cannabidiol and oxepin derivatives of delta 9-tetrahydrocannabinol” (1985)

Key:
Mus musculus [1] = test: Spontaneous activity in mice at a dose 10 mg/kg; assay type: functional
In short: (§1)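 Male ICR mice (22–30 g), housed 24 h in the lab before testing. Vehicle or drug given iv (0.1 mL/10 g), then each mouse placed alone in a photocell activity chamber. Beam interruptions counted for 10 min and expressed as percent of vehicle-treated controls. ED50 with 95% confidence limits by Litchfield–Wilcoxon. At least six mice per dose.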

Mus musculus [2] = test: Compound was evaluated for the percent antagonism by tail-flick test in mice in mice at dose 10 mg/kg; assay type: functional
In short: (§2)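 Male ICR mice (22–30 g). Vehicle or drug given iv 10 min before an iv injection of Δ9-THC (1 mg/kg) or vehicle into the opposite tail vein. Tail-flick measured 5 min after the second injection, with a 10 s cutoff. % antagonism = [1 − (%MPE drug-pretreated / %MPE vehicle-pretreated)] × 100. At least six mice per dose.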

Mus musculus [3] = test: Compound was evaluated for the percent antagonism by tail-flick test in mice in mice at dose 25 mg/kg; assay type: functional; in short: as §2
Mus musculus [4] = test: The difference between the preinjection and postinjection (60 min) temperatures in mice was evaluated at a dose 30 mg/kg; assay type: functional
In short: (§3)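 Male ICR mice (22–30 g). Rectal temperature taken by thermistor probe inserted 25 mm just before iv vehicle or drug (0.1 mL/10 g). Mice spent 10 min in activity chambers, then temperature was taken immediately and every 10 min up to 60 min. Value is the change from pre-injection to 60 min post-injection, mean ± SEM, N = 6. Ambient temperature was 21–24 °C.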

Mus musculus [5] = test: The difference between the preinjection and postinjection (60 min) temperatures in mice was evaluated at a dose 35 mg/kg; assay type: functional; in short: as §3
Mus musculus [6] = test: The difference between the preinjection and postinjection (60 min) temperatures in mice was evaluated at a dose 25 mg/kg; assay type: functional; in short: as §3
Mus musculus [7] = test: Compound was evaluated for the maximum possible effect by tail-flick test in mice at dose 25 mg/kg; assay type: functional
In short: (§4)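 Male ICR mice (22–30 g). Control tail-flick latency to a heat source measured in each mouse. Vehicle or drug then given iv into the tail vein and latency retested 5 min later, with a 10 s cutoff. %MPE = (test − control)/(cutoff − control) × 100. At least six mice per dose.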

Mus musculus [8] = test: Compound was evaluated for the percent antagonism in tail-flick test in mice at a dose 20 mg/kg; assay type: functional; in short: as §2
Mus musculus [9] = test: The difference between the preinjection and postinjection (60 min) temperatures in mice was evaluated at a dose 60 mg/kg; assay type: functional
In short: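 Male ICR mice (22–30 g), housed 24 h before testing; rectal temperature by thermistor probe inserted 25 mm, taken just before dosing. Drug or vehicle given iv (0.1 mL/10 g); mice held 10 min in photocell chambers, then temperature read at 10-min intervals to 60 min. Value is pre- minus 60-min post-injection difference, mean ± SEM, N = 6.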

Mus musculus [10] = test: The difference between the preinjection and postinjection (60 min) temperatures in mice was evaluated at a dose 10 mg/kg; assay type: functional; in short: as §3
Mus musculus [11] = test: Compound was evaluated for the maximum possible effect in tail-flick test in mice at dose 20 mg/kg; assay type: functional; in short: as §4
Canis familiaris = test: Compound was evaluated for overt behavoiur in dogs by behavioral rating score in dog static-ataxia test at a dose 0.5 mg/kg; assay type: functional, Canis lupus familiaris
In short: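 Mongrel dogs of either sex (8–12 kg) scored for spontaneous activity, gait, tail tuck, etc. before dosing. Cannabinoid or vehicle then given iv (1 mL/5 kg). Behaviour rated every 5 min on the Walton static-ataxia scale as modified. Sessions of five dogs: vehicle, 0.2 mg/kg Δ9-THC positive control, or one of three other cannabinoid treatments. Score given with number of dogs.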

Mus musculus [12] = test: The difference between the preinjection and post injection temperatures in vehicle treated mice was evaluated at a dose 100 mg/kg; assay type: functional; in short: as §3
Mus musculus [13] = test: The difference between the preinjection and post injection temperatures in vehicle treated mice was evaluated at a dose 10 mg/kg; assay type: functional; in short: as §3
Mus musculus [14] = test: The difference between the preinjection and post injection temperatures in vehicle treated mice was evaluated at a dose 1 mg/kg; assay type: functional; in short: as §3
Mus musculus [15] = test: The difference between the preinjection and post injection temperatures in vehicle treated mice was evaluated at a dose 30 mg/kg; assay type: functional; in short: as §3
Mus musculus [16] = test: The difference between the preinjection and post injection temperatures in vehicle treated mice was evaluated at a dose 3 mg/kg; assay type: functional; in short: as §3
Mus musculus [17] = test: Compound was evaluated spontaneous activity in vehicle treated mice at a dose 100 mg/kg.; assay type: functional; in short: as §1
Mus musculus [18] = test: Compound was evaluated spontaneous activity in vehicle treated mice at a dose 10 mg/kg.; assay type: functional; in short: as §1
Mus musculus [19] = test: Compound was evaluated spontaneous activity in vehicle treated mice at a dose 1 mg/kg.; assay type: functional; in short: as §1
Mus musculus [20] = test: Compound was evaluated spontaneous activity in vehicle treated mice at a dose 3 mg/kg.; assay type: functional; in short: as §1
Mus musculus [21] = test: Compound was evaluated spontaneous activity in vehicle treated mice at a dose 30 mg/kg.; assay type: functional; in short: as §1
Mus musculus [22] = test: Compound was evaluated for the percent antagonism by tail-flick test in mice in mice at dose 20 mg/kg; assay type: functional; in short: as §2
Mus musculus [23] = test: Compound was evaluated for the percent antagonism in tail-flick test in mice in mice at dose 10 mg/kg; assay type: functional; in short: as §2
Mus musculus [24] = test: Compound was evaluated for the maximum possible effect by tail-flick test in mice at dose 20 mg/kg; assay type: functional; in short: as §4

`C=C(CNC(=O)CCCN)[C@@H]1CCC(C)=CC1c1c(O)cc(CCCCC)cc1O` (stereo partly specified) was tested, and the ED50 (Mus musculus [1]) was 30 mg/kg, the Antagonism (Mus musculus [2]) was 14% and the Antagonism (Mus musculus [3]) was 43%. It also gave a Hypothermic effect (Mus musculus [4]) of 2, a Hypothermic effect (Mus musculus [5]) of 2.1 and a Hypothermic effect (Mus musculus [6]) of 1.3. For the same compound, the MPE (Mus musculus [7]) was 7%.
Work on `C=C(CN1CCOCC1)[C@@H]1CCC(C)=CC1c1c(OC(C)=O)cc(CCCCC)cc1OC(C)=O` (stereo partly specified) yielded an ED50 (Mus musculus [1]) of 16 mg/kg, an Antagonism (Mus musculus [8]) of 14% and a Hypothermic effect (Mus musculus [4]) of 1.2. The Hypothermic effect (Mus musculus [9]) was 1.3, the Hypothermic effect (Mus musculus [10]) was 0.9 and the MPE (Mus musculus [11]) was 3%.
Compound `C=C1COc2cc(C(C)C(C)CCCCC)cc(O)c2C2C=C(C)CC[C@@H]12` (stereo partly specified) has an Overt behavoiur (Canis familiaris) of 0, a Hypothermic effect (Mus musculus [12]) of 7.8 and a Hypothermic effect (Mus musculus [13]) of 4.9. For the same compound, the Hypothermic effect (Mus musculus [14]) was 0.4, the Hypothermic effect (Mus musculus [15]) was 5.7 and the Hypothermic effect (Mus musculus [16]) was 0.6. The Spontaneous activity (Mus musculus [17]) was 82, the Spontaneous activity (Mus musculus [18]) was 71 and the Spontaneous activity (Mus musculus [19]) was 10. It also gave a Spontaneous activity (Mus musculus [20]) of 50 and a Spontaneous activity (Mus musculus [21]) of 58.
In the case of `C#CCN(C)CC(=C)[C@@H]1CCC(C)=CC1c1c(OC(C)=O)cc(CCCCC)cc1OC(C)=O` (stereo partly specified), the ED50 (Mus musculus [1]) is reported as 13 mg/kg, the Antagonism (Mus musculus [22]) is reported as 63% and the Antagonism (Mus musculus [23]) is reported as 25%. For the same compound, the Hypothermic effect (Mus musculus [4]) was 1, the Hypothermic effect (Mus musculus [9]) was 1.5 and the Hypothermic effect (Mus musculus [10]) was 0.3. The MPE (Mus musculus [24]) was 0%.
